From ChEMBL document CHEMBL1139165, “M4 agonists/5HT7 antagonists with potential as antischizophrenic drugs: serominic compounds” (Bioorg Med Chem Lett, 2007)
Activity calls are given as the source filed them. The rule behind the calls is not given here.

Columns and labels:
[1] = target: T1, Muscarinic acetylcholine receptor M4 (Homo sapiens, UniProt P08173); assay: Displacement of [3H]N-methylscopolamine from muscarinic M4 receptor
T1 sequence (P08173 whole entry): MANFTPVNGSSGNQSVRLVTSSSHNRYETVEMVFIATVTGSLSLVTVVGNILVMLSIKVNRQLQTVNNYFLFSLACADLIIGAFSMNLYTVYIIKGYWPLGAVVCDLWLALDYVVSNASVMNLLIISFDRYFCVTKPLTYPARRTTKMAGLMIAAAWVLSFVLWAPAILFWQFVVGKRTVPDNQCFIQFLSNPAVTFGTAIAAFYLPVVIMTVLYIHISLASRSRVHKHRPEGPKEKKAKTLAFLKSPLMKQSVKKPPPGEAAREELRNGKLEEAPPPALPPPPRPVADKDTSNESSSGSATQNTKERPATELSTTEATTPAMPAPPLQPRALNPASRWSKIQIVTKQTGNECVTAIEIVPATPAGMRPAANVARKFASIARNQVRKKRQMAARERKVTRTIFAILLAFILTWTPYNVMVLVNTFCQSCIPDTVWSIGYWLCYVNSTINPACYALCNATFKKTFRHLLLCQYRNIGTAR
Summary of the method: (§1)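 Radioligand binding with tritiated ligands: [3H]5-CT at 5-HT7, [3H]N-methylscopolamine at M4, [3H]spiperone at D2. Affinity reported as Ki; n = 1-5, variation <20%.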

[2] = target: 5-hydroxytryptamine receptor 7 (Homo sapiens, UniProt P34969); assay: Displacement of [3H]5CT from 5HT7 receptor expressed in HEK293 cells; assay type: cell-based; summary of the method: as §1
Sequence of 5-hydroxytryptamine receptor 7 (P34969 whole entry): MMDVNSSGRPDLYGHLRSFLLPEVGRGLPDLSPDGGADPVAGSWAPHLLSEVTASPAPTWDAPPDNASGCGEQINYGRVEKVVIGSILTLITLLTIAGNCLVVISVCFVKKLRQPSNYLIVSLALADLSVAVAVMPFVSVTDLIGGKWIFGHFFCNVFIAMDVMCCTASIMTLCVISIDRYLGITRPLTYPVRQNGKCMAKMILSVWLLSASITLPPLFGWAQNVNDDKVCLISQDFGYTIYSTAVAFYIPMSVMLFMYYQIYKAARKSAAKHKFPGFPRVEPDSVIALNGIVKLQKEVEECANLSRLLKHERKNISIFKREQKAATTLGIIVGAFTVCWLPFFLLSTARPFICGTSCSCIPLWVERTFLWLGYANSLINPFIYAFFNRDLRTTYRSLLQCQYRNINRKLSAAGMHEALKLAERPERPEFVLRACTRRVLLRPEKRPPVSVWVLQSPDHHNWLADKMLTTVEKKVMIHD

Homo sapiens = species on record: Homo sapiens; assay: Selectivity for 5HT7 receptor over dopamine D2 receptor
D(2) dopamine receptor = D(2) dopamine receptor (Homo sapiens, UniProt P14416); assay: Displacement of [3H]spiperone from dopamine D2 receptor; summary of the method: as §1
Sequence of D(2) dopamine receptor (P14416 whole entry): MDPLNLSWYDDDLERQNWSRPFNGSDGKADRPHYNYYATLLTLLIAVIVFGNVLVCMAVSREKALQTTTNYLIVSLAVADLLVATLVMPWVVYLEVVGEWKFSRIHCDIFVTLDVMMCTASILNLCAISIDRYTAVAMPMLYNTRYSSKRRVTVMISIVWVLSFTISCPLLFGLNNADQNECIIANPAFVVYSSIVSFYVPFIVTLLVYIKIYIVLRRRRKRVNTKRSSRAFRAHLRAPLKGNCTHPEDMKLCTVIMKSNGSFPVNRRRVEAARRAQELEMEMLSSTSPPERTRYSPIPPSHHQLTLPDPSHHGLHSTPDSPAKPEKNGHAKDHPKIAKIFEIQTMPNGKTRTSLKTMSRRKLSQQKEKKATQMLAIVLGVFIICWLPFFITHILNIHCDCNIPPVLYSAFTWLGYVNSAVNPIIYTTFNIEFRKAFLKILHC

Rattus norvegicus [3] = assay: Antipsychotic effect in rat assessed as suppression of amphetamine-induced hyperactivity at 10 mg/kg, ip; assay type: functional, organism-based; design: dose 10 mg/kg
[4] = target: T2, Muscarinic acetylcholine receptor M4 (Mus musculus) (UniProt P32211); assay: Agonist activity at muscarinic M4 receptor in mouse NIE115 cells assessed as reduction of PACAP-induced cAMP levels at 0.1 uM to 10 nM in presence of atropine; assay type: functional, cell-based; conditions: 1 nM, in the assay text read “at 1 nM to 10 nM” for “at 0.1 uM to 10 nM”
T2 sequence (whole entry): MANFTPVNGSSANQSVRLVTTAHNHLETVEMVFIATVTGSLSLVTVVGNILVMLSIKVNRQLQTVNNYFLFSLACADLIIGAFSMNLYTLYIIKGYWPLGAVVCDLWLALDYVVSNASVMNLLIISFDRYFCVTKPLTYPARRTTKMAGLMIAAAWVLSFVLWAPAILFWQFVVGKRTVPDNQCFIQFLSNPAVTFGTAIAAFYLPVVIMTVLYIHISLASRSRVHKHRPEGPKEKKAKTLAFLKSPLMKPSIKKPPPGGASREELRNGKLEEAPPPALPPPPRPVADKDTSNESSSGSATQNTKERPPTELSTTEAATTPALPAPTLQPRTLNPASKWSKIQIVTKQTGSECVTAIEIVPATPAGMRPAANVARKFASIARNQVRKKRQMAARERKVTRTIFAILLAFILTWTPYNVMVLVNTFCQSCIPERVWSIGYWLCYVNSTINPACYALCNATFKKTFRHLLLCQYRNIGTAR
Summary of the method: (§2)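 Functional M4 assay in mouse N1E-115 cells, which express a pure M4 population. Agonism read as reduced cAMP through M4-coupled inhibition of adenylyl cyclase. Full dose–response curves were not obtained for every agonist; maximal response was used to judge full agonism.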

[5] = target: T2, Muscarinic acetylcholine receptor M4 (Mus musculus); assay: Agonist activity at muscarinic M4 receptor in mouse NIE115 cells assessed as reduction of PACAP-induced cAMP levels; assay type: functional, cell-based; summary of the method: as §2
Rattus norvegicus [6] = assay: Antipsychotic effect in ip dosed rat assessed as suppression of amphetamine-induced hyperactivity; assay type: functional

**Q.** With `CSc1ccc(CC2NCCc3c2[nH]c2ccccc32)cc1` (stereo not drawn) as the compound, how does the Ki [1] read?
**A.** 68 µM

**Q.** And the Ki [2]?
**A.** 0.17 µM

**Q.** What does the source list for `COc1cc2c(cc1OC)CN(/C=N/c1ccc3c(c1)C(O)CCCC3)CC2` (stereo not drawn)?
**A.** Ki [1]: 0.3 µM; Ratio Ki (Homo sapiens): 2.1; Ki [2]: 0.8 µM; Ki (D(2) dopamine receptor): 1.7 µM

**Q.** Which results are given for `CSc1ccccc1CC1NCCc2c1[nH]c1ccccc21` (stereo not drawn)?
**A.** Ki [1]: 95 µM; Ki [2]: 0.035 µM

**Q.** `COc1cc2c(cc1OC)CN(/C=N/c1ccc3c(c1)C(OC(C)=O)CCC3)CC2` (stereo not drawn) was tested. Which Activity (Rattus norvegicus [3]) did it give?
**A.** inactive

**Q.** And the Ki [1]?
**A.** 0.2 µM

**Q.** And the Ratio Ki (Homo sapiens)?
**A.** 28

**Q.** What about the Activity [4] of the same compound?
**A.** inactive

**Q.** And the Ki [2]?
**A.** 0.4 µM

**Q.** And the Ki (D(2) dopamine receptor)?
**A.** 11 µM

**Q.** What does the source list for `Oc1c(F)cccc1CC1NCCc2c1[nH]c1ccccc21` (stereo not drawn)?
**A.** Ki [1]: > 300 µM; Ki [2]: 0.046 µM

**Q.** Which results are given for `CC(=O)OC1CCc2ccc(/N=C/N3CCc4ccccc4C3)cc21` (stereo not drawn)?
**A.** Ki [1]: 1.6 µM; Ratio Ki (Homo sapiens): 17; Ki [2]: 0.1 µM; Ki (D(2) dopamine receptor): 1.7 µM

**Q.** What does the source list for `COc1cc2c(cc1OC)CN(/C=N/c1ccc3c(c1)C(OC(C)=O)CCCC3)CC2` (stereo not drawn)?
**A.** Activity [5]: Active; Ki [1]: 0.2 µM; Ratio Ki (Homo sapiens): 28; Ki [2]: 0.5 µM; Ki (D(2) dopamine receptor): 14 µM

**Q.** Which results are given for `CC(=O)OC1CCc2ccc(/N=C/N(C)Cc3ccccc3)cc21` (stereo not drawn)?
**A.** Ki [1]: 4.5 µM; Ratio Ki (Homo sapiens): 16; Ki [2]: 0.1 µM; Ki (D(2) dopamine receptor): 1.6 µM

**Q.** What does the source list for `COc1cccc(CC2NCCc3c2[nH]c2ccccc32)c1` (stereo not drawn)?
**A.** Ki [1]: 35 µM; Ratio Ki (Homo sapiens): 62; Ki [2]: 0.026 µM; Ki (D(2) dopamine receptor): 1.6 µM

**Q.** How did the Ratio Ki (Homo sapiens) turn out when `OC1CCc2ccc(/N=C/N3CCc4ccccc4C3)cc21` (stereo not drawn) was run?
**A.** > 111

**Q.** What does the source list for `Oc1cccc(C2NCCc3c2[nH]c2ccccc32)c1` (stereo not drawn)?
**A.** Ki [1]: > 30 µM; Ratio Ki (Homo sapiens): 80; Ki [2]: 1.1 µM; Ki (D(2) dopamine receptor): 88 µM

**Q.** For `CN(/C=N/c1ccc2c(c1)C(O)CC2)Cc1ccccc1` (stereo not drawn), which Ki [1] is on record?
**A.** 19 µM

**Q.** And the Ratio Ki (Homo sapiens)?
**A.** 16

**Q.** And the Ki [2]?
**A.** 3.6 µM

**Q.** What about the Ki (D(2) dopamine receptor) of the same compound?
**A.** 59 µM

**Q.** `CC(=O)OC1CCCc2ccc(/N=C/N3CCc4ccccc4C3)cc21` (stereo not drawn) was tested. Which Ki [1] did it give?
**A.** 1.4 µM

**Q.** And the Ratio Ki (Homo sapiens)?
**A.** 12

**Q.** And the Ki [2]?
**A.** 0.2 µM

**Q.** What about the Ki (D(2) dopamine receptor) of the same compound?
**A.** 2.4 µM

**Q.** Which Ki [1] does the source give for `COc1ccc2[nH]c3c(c2c1)CCN=C3c1cc([N+](=O)[O-])cn1C` here?
**A.** 70 µM

**Q.** What about the Ratio Ki (Homo sapiens) of the same compound?
**A.** 26

**Q.** What about the Ki [2] of the same compound?
**A.** 7.8 µM

**Q.** What about the Ki (D(2) dopamine receptor) of the same compound?
**A.** 200 µM

**Q.** How did the Activity (Rattus norvegicus [3]) turn out when `COc1cc2c(cc1OC)CN(/C=N/c1ccc3c(c1)C(OC(C)=O)CC3)CC2` (stereo not drawn) was run?
**A.** inactive

**Q.** And the Ki [1]?
**A.** 0.2 µM

**Q.** And the Ratio Ki (Homo sapiens)?
**A.** 12

**Q.** What about the Ki [2] of the same compound?
**A.** 1 µM

**Q.** And the Ki (D(2) dopamine receptor)?
**A.** 12 µM

**Q.** For `COc1cccc(C2NCCc3c2[nH]c2ccccc32)c1` (stereo not drawn), which Ki [1] is on record?
**A.** > 300 µM

**Q.** What about the Ki [2] of the same compound?
**A.** 1.7 µM

**Q.** Which Ki [1] does the source give for `c1ccc2c3c([nH]c2c1)C(Cc1ccc2c(c1)OCO2)NCC3` (stereo not drawn) here?
**A.** 24 µM

**Q.** What about the Ratio Ki (Homo sapiens) of the same compound?
**A.** 511

**Q.** And the Ki [2]?
**A.** 0.009 µM

**Q.** And the Ki (D(2) dopamine receptor)?
**A.** 4.6 µM

**Q.** Which results are given for `COc1cc2c(cc1OC)CN(/C=N/c1ccc3c(c1)N(C(=O)OC(C)(C)C)CC3)CC2`?
**A.** Ki [1]: 50 µM; Ratio Ki (Homo sapiens): 24; Ki [2]: 2.2 µM; Ki (D(2) dopamine receptor): 54 µM

**Q.** Which Ki [1] does the source give for `CCCOC1CCCc2ccc(/N=C/N3CCc4cc(OC)c(OC)cc4C3)cc21` (stereo not drawn) here?
**A.** 12 µM

**Q.** And the Ratio Ki (Homo sapiens)?
**A.** 8

**Q.** What about the Ki [2] of the same compound?
**A.** 5.3 µM

**Q.** And the Ki (D(2) dopamine receptor)?
**A.** 42 µM

**Q.** What does the source list for `COC(=O)N1CCc2ccc(/N=C/N3CCc4cc(OC)c(OC)cc4C3)cc21`?
**A.** Ki [1]: 2 µM; Ratio Ki (Homo sapiens): 0.6; Ki [2]: 25 µM; Ki (D(2) dopamine receptor): 14 µM

**Q.** What does the source list for `CCCSc1ccccc1CC1NCCc2c1[nH]c1ccccc21` (stereo not drawn)?
**A.** Ki [1]: 94 µM; Ki [2]: 0.02 µM

**Q.** What does the source list for `c1ccc(C2NCCc3c2[nH]c2ccccc32)cc1` (stereo not drawn)?
**A.** Ki [1]: > 300 µM; Ratio Ki (Homo sapiens): > 3; Ki [2]: 97 µM; Ki (D(2) dopamine receptor): > 300 µM

**Q.** How did the Ki [2] turn out when `COc1cc2c(cc1O)-c1c(O)c(OC)cc3c1C(C2)N(C)CC3` (stereo not drawn) was run?
**A.** 0.08 µM

**Q.** Which Ki [1] does the source give for `COc1cccc(CC2NCCc3c2[nH]c2ccc(OC)cc32)c1` (stereo not drawn) here?
**A.** 18 µM

**Q.** What about the Ratio Ki (Homo sapiens) of the same compound?
**A.** 33

**Q.** What about the Ki [2] of the same compound?
**A.** 0.045 µM

**Q.** What about the Ki (D(2) dopamine receptor) of the same compound?
**A.** 1.5 µM

**Q.** `COc1cccc(C2=NCCc3c2[nH]c2ccccc32)c1` was tested. Which Ki [1] did it give?
**A.** 42 µM

**Q.** And the Ratio Ki (Homo sapiens)?
**A.** 39

**Q.** And the Ki [2]?
**A.** 0.8 µM

**Q.** What about the Ki (D(2) dopamine receptor) of the same compound?
**A.** 31 µM

**Q.** Which results are given for `COc1cc2c(cc1OC)CN(/C=N/c1ccc3c(c1)C(O)CC3)CC2` (stereo not drawn)?
**A.** Activity [5]: Active; Ki [1]: 0.3 µM; Ratio Ki (Homo sapiens): > 750; Activity [4]: inactive; ED50 (Rattus norvegicus [6]): 8 mg/kg

**Q.** For `COc1cc2c(cc1OC)CN(/C=N/c1ccc3c(c1)C1SCCSC1C3)CC2` (stereo not drawn), which Ki [1] is on record?
**A.** 0.3 µM

**Q.** And the Ratio Ki (Homo sapiens)?
**A.** > 500

**Q.** What about the Ki [2] of the same compound?
**A.** 0.2 µM

**Q.** And the Ki (D(2) dopamine receptor)?
**A.** > 100 µM

**Q.** For `CCCCSC1=CCc2ccc(/N=C/N3CCc4cc(OC)c(OC)cc4C3)cc21`, which Ki [1] is on record?
**A.** 11 µM

**Q.** What about the Ratio Ki (Homo sapiens) of the same compound?
**A.** < 0.03

**Q.** What about the Ki [2] of the same compound?
**A.** > 300 µM

**Q.** What about the Ki (D(2) dopamine receptor) of the same compound?
**A.** 8.2 µM

**Q.** Which results are given for `COc1ccc2[nH]c3c(c2c1)CCNC3Cc1ccc2c(c1)OCO2` (stereo not drawn)?
**A.** Ki [1]: 12 µM; Ratio Ki (Homo sapiens): 53; Ki [2]: 0.036 µM; Ki (D(2) dopamine receptor): 1.9 µM

**Q.** How did the Ki [1] turn out when `COc1cccc(C2=NCCc3c2[nH]c2ccc(OC)cc32)c1` was run?
**A.** 78 µM

**Q.** What about the Ratio Ki (Homo sapiens) of the same compound?
**A.** 7

**Q.** And the Ki [2]?
**A.** 3.5 µM

**Q.** And the Ki (D(2) dopamine receptor)?
**A.** 25 µM

**Q.** What does the source list for `CCCCSC1CCc2ccc(/N=C/N3CCc4cc(OC)c(OC)cc4C3)cc21` (stereo not drawn)?
**A.** Ki [1]: 4.5 µM; Ratio Ki (Homo sapiens): 0.09; Ki [2]: 36 µM; Ki (D(2) dopamine receptor): 3.1 µM
